According to ChEMBL document CHEMBL1145023, “Homology modeling of rat and human cytochrome P450 2D (CYP2D) isoforms and computational rationalization of experimental ligand-binding specificities” (J Med Chem, 2003):

What was measured:
Assay type in all cases: ADME
[1] = molecular target: Cytochrome P450 2D6 (Homo sapiens, UniProt P10635); assay: Inhibition of MAMC O-dealkylation mediated by human Cytochrome P450 2D6 expressed in human lymphoblastoid cell line
Procedure, shortened: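 Human CYP2D6 (1 nM) competition run as a microplate-reader fluorescence assay. MAMC is the substrate at 10 μM final, with and without a range of inhibitor concentrations. IC50 is obtained by nonlinear least-squares one-site competition fitting.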

[2] = molecular target: T1, Cytochrome P450 2D1 (Rattus norvegicus, UniProt P10633); assay: Inhibition of MAMC O-dealkylation mediated by rat Cytochrome P450 2D1 expressed in Saccharomyces cerevisiae
T1 sequence (P10633 whole entry): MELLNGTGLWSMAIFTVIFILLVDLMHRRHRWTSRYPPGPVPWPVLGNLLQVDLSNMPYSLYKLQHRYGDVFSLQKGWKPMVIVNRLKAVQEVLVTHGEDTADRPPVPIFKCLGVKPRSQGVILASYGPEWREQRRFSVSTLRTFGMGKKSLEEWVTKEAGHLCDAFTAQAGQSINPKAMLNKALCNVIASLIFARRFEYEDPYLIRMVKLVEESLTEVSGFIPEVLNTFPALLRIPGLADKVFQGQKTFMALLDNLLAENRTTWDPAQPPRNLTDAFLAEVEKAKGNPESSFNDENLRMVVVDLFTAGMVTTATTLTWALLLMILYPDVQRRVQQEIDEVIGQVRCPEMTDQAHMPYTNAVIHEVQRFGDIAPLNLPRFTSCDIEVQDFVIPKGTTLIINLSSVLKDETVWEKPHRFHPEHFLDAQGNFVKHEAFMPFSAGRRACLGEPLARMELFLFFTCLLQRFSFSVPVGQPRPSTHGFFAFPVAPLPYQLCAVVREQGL
Procedure, shortened: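 Rat CYP2D isozymes are singly expressed in S. cerevisiae and used as microsomes in 100 mM phosphate, pH 7.4, at 37 °C. Enzyme concentrations are 52.0 nM (2D1), 3.1 nM (2D2), 3.6 nM (2D3) and 21.9 nM (2D4). MAMC is 100 μM final, with or without varying inhibitor, after a 5 min preincubation. NADPH-regenerating system is added to start the reaction.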

[3] = molecular target: T2, Cytochrome P450 2D3 (Rattus norvegicus, UniProt P12938); assay: Inhibition of MAMC O-dealkylation mediated by rat Cytochrome P450 2D3 expressed in Saccharomyces cerevisiae
T2 sequence (P12938 whole entry): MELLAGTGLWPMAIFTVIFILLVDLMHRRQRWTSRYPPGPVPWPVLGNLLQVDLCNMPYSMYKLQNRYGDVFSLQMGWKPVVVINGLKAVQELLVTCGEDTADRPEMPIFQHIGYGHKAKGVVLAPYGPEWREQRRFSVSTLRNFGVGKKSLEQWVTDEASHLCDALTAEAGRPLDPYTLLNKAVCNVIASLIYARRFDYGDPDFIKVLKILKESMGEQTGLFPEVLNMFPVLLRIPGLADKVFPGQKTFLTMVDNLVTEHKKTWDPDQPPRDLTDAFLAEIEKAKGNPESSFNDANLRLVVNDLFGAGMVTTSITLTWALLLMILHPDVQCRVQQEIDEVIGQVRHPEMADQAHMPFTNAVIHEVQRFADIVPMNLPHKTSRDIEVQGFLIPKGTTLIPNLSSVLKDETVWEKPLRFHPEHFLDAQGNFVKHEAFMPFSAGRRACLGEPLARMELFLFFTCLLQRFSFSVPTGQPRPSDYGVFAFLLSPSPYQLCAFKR
Procedure, shortened: (§1)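 Rat CYP2D isozymes are singly expressed in S. cerevisiae and used as microsomes in 100 mM phosphate, pH 7.4, at 37 °C. MAMC is 100 μM final, with or without varying inhibitor, after a 5 min preincubation. NADPH-regenerating system is added to start the reaction.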

[4] = molecular target: T3, Cytochrome P450 2D4 (Rattus norvegicus, UniProt Q64680); assay: Inhibition of MAMC O-dealkylation mediated by rat Cytochrome P450 2D4 expressed in Saccharomyces cerevisiae; procedure, shortened: as §1
T3 sequence (Q64680 whole entry): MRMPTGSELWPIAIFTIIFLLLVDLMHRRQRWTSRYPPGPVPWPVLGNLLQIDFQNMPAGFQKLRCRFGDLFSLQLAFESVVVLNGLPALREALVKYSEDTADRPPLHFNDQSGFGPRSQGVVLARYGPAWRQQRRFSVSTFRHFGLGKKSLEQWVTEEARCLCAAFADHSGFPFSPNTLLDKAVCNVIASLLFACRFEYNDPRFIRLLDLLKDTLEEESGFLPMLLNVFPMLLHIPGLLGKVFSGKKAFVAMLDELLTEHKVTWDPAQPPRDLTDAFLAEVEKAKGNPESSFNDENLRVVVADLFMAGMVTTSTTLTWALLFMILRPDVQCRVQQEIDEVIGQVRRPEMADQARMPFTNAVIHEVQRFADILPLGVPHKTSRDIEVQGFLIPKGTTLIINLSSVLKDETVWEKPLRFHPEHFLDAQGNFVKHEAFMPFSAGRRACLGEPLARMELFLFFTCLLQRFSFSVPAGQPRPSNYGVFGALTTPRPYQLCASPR

[5] = molecular target: T4, Cytochrome P450 2D26 (Rattus norvegicus, UniProt P10634); assay: Inhibition of MAMC O-dealkylation mediated by rat Cytochrome P450 2D2 expressed in Saccharomyces cerevisiae; procedure, shortened: as §1
T4 sequence (P10634 whole entry): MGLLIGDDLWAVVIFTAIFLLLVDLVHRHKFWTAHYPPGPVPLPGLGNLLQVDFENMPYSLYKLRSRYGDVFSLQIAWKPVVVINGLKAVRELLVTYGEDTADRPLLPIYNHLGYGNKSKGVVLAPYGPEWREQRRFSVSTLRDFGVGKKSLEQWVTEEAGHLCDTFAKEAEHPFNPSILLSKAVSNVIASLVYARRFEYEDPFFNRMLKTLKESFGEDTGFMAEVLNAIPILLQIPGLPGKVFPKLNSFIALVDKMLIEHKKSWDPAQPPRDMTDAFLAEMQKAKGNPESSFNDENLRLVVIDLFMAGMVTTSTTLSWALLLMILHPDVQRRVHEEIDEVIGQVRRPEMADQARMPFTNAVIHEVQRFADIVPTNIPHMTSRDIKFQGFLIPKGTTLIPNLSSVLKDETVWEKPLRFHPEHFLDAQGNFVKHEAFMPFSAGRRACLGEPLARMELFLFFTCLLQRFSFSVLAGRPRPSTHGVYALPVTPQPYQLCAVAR

Cytochrome P450 2D6, sequence (P10635 whole entry): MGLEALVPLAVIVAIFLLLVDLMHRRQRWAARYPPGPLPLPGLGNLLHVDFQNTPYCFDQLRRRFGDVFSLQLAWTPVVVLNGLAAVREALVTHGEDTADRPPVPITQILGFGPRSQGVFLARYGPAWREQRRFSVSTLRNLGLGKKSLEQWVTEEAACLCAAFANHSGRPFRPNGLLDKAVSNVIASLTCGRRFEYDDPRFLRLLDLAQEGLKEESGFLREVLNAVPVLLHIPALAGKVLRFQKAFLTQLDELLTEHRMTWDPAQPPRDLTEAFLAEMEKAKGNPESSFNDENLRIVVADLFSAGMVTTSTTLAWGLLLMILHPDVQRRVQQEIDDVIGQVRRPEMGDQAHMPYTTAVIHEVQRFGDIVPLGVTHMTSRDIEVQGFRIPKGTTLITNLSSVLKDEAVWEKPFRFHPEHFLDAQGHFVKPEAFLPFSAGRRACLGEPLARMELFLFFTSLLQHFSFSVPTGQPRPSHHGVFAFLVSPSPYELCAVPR

Row | SMILES | IC50 [1] [µM] | IC50 [2] [µM] | IC50 [3] [µM] | IC50 [4] [µM] | IC50 [5] [µM]
1 | COc1ccc2c(CN(C)C)cc(=O)oc2c1 | 74.2 | 329 | 862 | 1180 | 307
2 | COc1ccc2c3c1O[C@H]1[C@@H](O)C=C[C@H]4[C@@H](C2)N(C)CC[C@@]341 [CODEINE] | – | 1320 | 4090 | 2220 | 238
3 | N=C(N)N1CCc2ccccc2C1 [DEBRISOQUIN] | 23.8 | 529 | 1750 | 747 | 107
4 | CC(C)NC[C@@H](O)COc1cccc2ccccc12 [DEXPROPRANOLOL] | – | 182 | 155 | 117 | 0.42
5 | COc1ccc2c(c1)[C@]13CCCC[C@@H]1[C@H](C2)N(C)CC3 [DEXTROMETHORPHAN] | 1.8 | 264 | 18.6 | 136 | 5.6
6 | CC(C)NC[C@H](O)COc1cccc2ccccc12 [LEVOPROPRANOLOL] | – | 571 | 172 | 133 | 0.35
7 | CNCCC=C1c2ccccc2CCc2ccccc21 [NORTRIPTYLINE] | 2.3 | 204 | 14.2 | 19.3 | 1.9
8 | [H]/N=C(/N)N/C(=N/[H])NCCc1ccccc1 [PHENFORMIN] | 27 | – | 1930 | 833 | 45.4
9 | C=C[C@H]1C[N@@]2CC[C@H]1C[C@@H]2[C@@H](O)c1ccnc2ccc(OC)cc12 [QUINIDINE] | – | 19.9 | 26.9 | 47.2 | –
10 | C=C[C@H]1C[N@@]2CC[C@H]1C[C@H]2[C@H](O)c1ccnc2ccc(OC)cc12 [QUININE] | – | 46.5 | 12 | 1.7 | –
